Measured values published in the RNAGym collection of RNA variant scans (doi:10.1126/science.aae0568).
This sample holds only a part of the variants without activity.

B1: tRNA (parent)
chain: GUUCCGUUGGCGUAAUGGUAACGCGUCUCCCUCCUAAGGAGAAGACUGCGGGUUCGAGUCCCGUACGGAACG

Variants of: B1
Assay: yeast fitness relative to wild type (ratio to wild type); higher = fitter; tRNA-Arg(CCU), competitive growth, 37 C, YPD
Summary of the method: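 Changes in genotype frequencies gave Darwinian fitness relative to wild type. Frequencies were read by 100-nucleotide paired-end sequencing of gene amplicons before and after pooled Saccharomyces cerevisiae strains, carrying tRNA-Arg(CCU) gene variants at the native locus, were competed in YPD at 37°C for 24 hours in six replicates. A genotype was kept only with ≥ 100 starting reads, and estimates < 0.5 were set to 0.5.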

Variant	yeast fitness
GUUCCGUUGGCGUAAUGGUAACGCGUCUCCCUGCUAAGGAGAAGACUGCGGGUUCCAGUCCUGUACGGAACG [C33G G56C C62U]	≤ 0.5
GUUCCGUUGGCGUAAUGGUAACGCGUCUCCCUGCUAAGGAGAAGACUGCGGGUUCGAGUCCCCUACGGAACG [C33G G63C]	≤ 0.5
GUUCCGUUGGCGUAAUGGUAACGCGUCUCCCUGCUAAGGAGAAGACUGCGGGUUCGAGUCCCUAACGGAACG [C33G G63U U64A]	0.553
GUUCCGUUGGCGUAAUGGUAACGCGUCUCCCUGCUAAGGAGAAGACUGCGGGUUCGAGUCCCUGACGGAACG [C33G G63U U64G]	0.665
GUUCCGUUGGCGUAAUGGUAACGCGUCUCCCUGCUAAGGAGAAGACUGCGGGUUCGAGUCCCGUACAGCACG [C33G G67A A69C]	≤ 0.5
GUUCCGUUGGCGUAAUGGUAACGCGUCUCCCUGCUAAGGAGAAGACUGCGGGUUCGAGUCCCGUACUCUACG [C33G G67U G68C A69U]	≤ 0.5
GUUCCGUUGGCGUAAUGGUAACGCGUCUCCCUGCUAAGGAGAAGACUGCGGGUUCGAGUCCCGUACGAAACG [C33G G68A]	0.671
GUUCCGUUGGCGUAAUGGUAACGCGUCUCCCUGCUAAGGAGAAGACUGCGGGUUCGAGUCCCGUACGCAACG [C33G G68C]	0.558
GUUCCGUUGGCGUAAUGGUAACGCGUCUCCCUGCCAAGAAGAAGACUGCGGGUUCGAGUCCCGUACGGAACG [C33G U35C G39A]	≤ 0.5
GUUCCGUUGGCGUAAUGGUAACGCGUCUCCCUGCUAAGGAGAAGACAGCGGGUUCGAGUCACGUAUGGAACG [C33G U47A C61A C66U]	≤ 0.5
GUUCCGUUGGCGUAAUGGUAACGCGUCUCCCUGCUAAGGAGAAGACAGCGGGUUCGAGUCUCGUACGGUACG [C33G U47A C61U A69U]	0.573
GUUCCGUUGGCGUAAUGGUAACGCGUCUCCCUGCUAAGGAGAAGACAGCGGGUUCGAGUCCCGGACGGAACG [C33G U47A U64G]	0.77
GUUCCGUUGGCGUAAUGGUAACGCGUCUCCCUGCUAAGGAGAAGACCGCGGGUUCGAGUCCAGUACGGAACG [C33G U47C C62A]	0.601
GUUCCGUUGGCGUAAUGGUAACGCGUCUCCCUGCUAAGGAGAAGACCGCGGCUUCGAGUCUCGUACGGAACG [C33G U47C G52C C61U]	≤ 0.5
GUUCCGUUGGCGUAAUGGUAACGCGUCUCCCUGCUAAGGAGAAGACGGCGGGUUCGGGUCCCGUACGGUACG [C33G U47G A57G A69U]	0.509
GUUCCGUUGGCGUAAUGGUAACGCGUCUCCCUGCUAAGGAGAAGACGGCGGGUUCGAGUCCCGUAUGGAACG [C33G U47G C66U]	0.56
GUUCCGUUGGCGUAAUGGUAACGCGUCUCCCUGCUAAGGAGAAGACUGCGGGUACGAGUCCCGUACGGAACG [C33G U54A]	≤ 0.5
GUUCCGUUGGCGUAAUGGUAACGCGUCUCCCUGCUAAGGAGAAGACUGCGGGUCCGAGUCCCGUACGGAACG [C33G U54C]	0.519
GUUCCGUUGGCGUAAUGGUAACGCGUCUCCCUGCUAAGGAGAAGACUGCGGGUGCGAGUCCCGUACGGAACG [C33G U54G]	≤ 0.5

Variant	yeast fitness
GUUCCGUUGGCGUAAUGGUAACGCGUCUCCCUGCUAAGGAGAAGACUGCGGGUUCGAGAGGCGUACGGAACG [C33G U59A C60G C61G]	≤ 0.5
GUUCCGUUGGCGUAAUGGUAACGCGUCUCCCUUCUCAGGAGAAGACUGCGGGUUCGAGUCCCGUACGGAGCG [C33U A36C A70G]	≤ 0.5
GUUCCGUUGGCGUAAUGGUAACGCGUCUCCCUUCUGAGGAGAAGACUGCGGGUUCGAGUCCCGUACGGAACG [C33U A36G]	0.662
GUUCCGUUGGCGUAAUGGUAACGCGUCUCCCUUCUGAGGAGAAGCCUGCGGGUUCGUGCCCCGUACGGAACG [C33U A36G A45C A57U U59C]	≤ 0.5
GUUCCGUUGGCGUAAUGGUAACGCGUCUCCCUUCUGAGGAGAAGACUGCGGGUUUGAGUCCCGUACGGCACG [C33U A36G C55U A69C]	≤ 0.5
GUUCCGUUGGCGUAAUGGUAACGCGUCUCCCUUCUGAGAAGAAAACUGCGGGUUGGAGCCCCGUACGGAACG [C33U A36G G39A G44A C55G U59C]	≤ 0.5
GUUCCGUUGGCGUAAUGGUAACGCGUCUCCCUUCUUAGGAGAAGACUGCGCGUUCGAGUCCCGUACGGUACG [C33U A36U G51C A69U]	0.551
GUUCCGUUGGCGUAAUGGUAACGCGUCUCCCUUCUACGGAGAAGACUGCGGGUUCGAGUCCCGUACGGAACG [C33U A37C]	0.556
GUUCCGUUGGCGUAAUGGUAACGCGUCUCCCUUCUAGGGAGAAGACUGUGGGUUCGUGUCCCGUACGGAACG [C33U A37G C49U A57U]	≤ 0.5
GUUCCGUUGGCGUAAUGGUAACGCGUCUCCCUUCUAUGGAGAAGACUGCGGGUUCGAGUCCCGUACGGAACG [C33U A37U]	0.55
GUUCCGUUGGCGUAAUGGUAACGCGUCUCCCUUCUAUGGAGAAGACUGCGGGUUCGAGUGCCGUACGGCACG [C33U A37U C60G A69C]	≤ 0.5
GUUCCGUUGGCGUAAUGGUAACGCGUCUCCCUUCUAUGGAGAAGACUGCGGGUUCGAGUCUCGUACGGAACG [C33U A37U C61U]	≤ 0.5
GUUCCGUUGGCGUAAUGGUAACGCGUCUCCCUUCUAUGGAGAAGACUGCGGGUUCGAGUCCUGUACGGAACG [C33U A37U C62U]	≤ 0.5
GUUCCGUUGGCGUAAUGGUAACGCGUCUCCCUUCUAUGGAGAAGACUGCGCGUUCGAGUCCCGUUCGGAACG [C33U A37U G51C A65U]	0.584
GUUCCGUUGGCGUAAUGGUAACGCGUCUCCCUUCUAAGGCGAAGACUGCGGGUUCGAGUCCCGUACGGAACG [C33U A40C]	0.777
GUUCCGUUGGCGUAAUGGUAACGCGUCUCCCUUCUAAGGCGAAGCCUGCGGGUUCGAGUCCCGUACGGAACG [C33U A40C A45C]	0.561
GUUCCGUUGGCGUAAUGGUAACGCGUCUCCCUUCUAAGGCGAAGCCUGCGGGUUCGAGUGCCGUCCGGAACG [C33U A40C A45C C60G A65C]	≤ 0.5
GUUCCGUUGGCGUAAUGGUAACGCGUCUCCCUUCUAAGGCGAAGCCUGCGGGUUCGAGGUCCGUACGGAACG [C33U A40C A45C U59G C60U]	≤ 0.5
GUUCCGUUGGCGUAAUGGUAACGCGUCUCCCUUCUAAGGCGAAGACUGCGGGUUCGAGUGCCGUACGGAACG [C33U A40C C60G]	≤ 0.5
